Results published in ChEMBL document CHEMBL1772940, “Design and synthesis of potent and selective aldose reductase inhibitors based on pyridylthiadiazine scaffold” (Eur J Med Chem, 2011).

What was measured:
[1] = test system: Aldehyde reductase AKR1A1 (Rattus norvegicus); experiment: Inhibition of Wistar rat kidney aldehyde reductase at 50 uM by spectrophotometric analysis
[2] = target: Aldo-keto reductase family 1 member B1 (Rattus norvegicus, UniProt P07943); experiment: Inhibition of Wistar rat lens aldose reductase 2 by spectrophotometric analysis
How it was run: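 Partially purified lens enzyme (homogenized in cold water, centrifuged 30 min at 0–4 °C, ammonium sulfate 40/50/75% cuts). Mix without DL-glyceraldehyde was preincubated 10 min at 32 °C; the NADPH drop was read at 340 nm at 32 °C in pH 6.2 phosphate, with the substrate-free rate subtracted. At least four concentrations (10^-4–10^-8 M), triplicate; IC50 from log concentration-response regression.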

Compound	inhibition [1]	IC50 [2]
O=C(O)CN1CN(Cc2ccc(Br)cc2F)S(=O)(=O)c2cc(Cl)cnc21	36.6%	44 nM
COc1ccc(CN2CN(CC(=O)O)c3ncc(Cl)cc3S2(=O)=O)cc1	32.3%	6540 nM
Cc1cnc2c(c1)S(=O)(=O)N(Cc1ccc(Br)cc1F)CN2CC(=O)O	24.6%	127 nM
O=C(O)CN1CN(Cc2cc(F)c(F)cc2F)S(=O)(=O)c2cc(Cl)cnc21	36.5%	38 nM
O=C(O)CN1CN(Cc2cc(F)c(F)cc2F)S(=O)(=O)c2cc(Br)cnc21	44.2%	66 nM
O=C(O)CN1CN(Cc2ccc(C(F)(F)F)cc2)S(=O)(=O)c2cc(Br)cnc21	43.3%	965 nM
COc1ccc(CN2CN(CC(=O)O)c3ncc(C)cc3S2(=O)=O)cc1	17.7%	6270 nM
Cc1cnc2c(c1)S(=O)(=O)N(Cc1cc(F)c(F)cc1F)CN2CC(=O)O	35.4%	84 nM
O=C(O)CN1CN(Cc2ccc(Br)cc2F)S(=O)(=O)c2cc(Br)cnc21	44.9%	69 nM
O=C(O)CN1CN(Cc2cccc([N+](=O)[O-])c2)S(=O)(=O)c2cc(Br)cnc21	31.5%	98 nM
Cc1cnc2c(c1)S(=O)(=O)N(Cc1ccc(C(F)(F)F)cc1)CN2CC(=O)O	20.5%	1000 nM
COc1ccc(CN2CN(CC(=O)O)c3ncc(Br)cc3S2(=O)=O)cc1	27.9%	11300 nM
O=C(O)CN1CN(Cc2cccc([N+](=O)[O-])c2)S(=O)(=O)c2cc(Cl)cnc21	40.2%	93 nM
Cc1cnc2c(c1)S(=O)(=O)N(Cc1cccc([N+](=O)[O-])c1)CN2CC(=O)O	23.2%	143 nM
O=C(O)CN1CN(Cc2ccc(C(F)(F)F)cc2)S(=O)(=O)c2cc(Cl)cnc21	42.3%	1010 nM
